The source of these data is ChEMBL document CHEMBL1667757, “Efficient and novel one-pot synthesis of antifungal active 1-substituted-8-aryl-3-alkyl/aryl-4H-pyrazolo[4,5-f][1,2,4]triazolo[4,3-b][1,2,4]triazepines using solid support” (2011).

What all share (type): functional
Test [1] deals with Penicillium sp. Description: Antifungal activity against Penicillium species at 500 ug after 24 hrs by paper disc technique. The settings on record: for zone of inhibition at 500 µg/disc: Penicillium sp., 24 h, read-out: DIZ. The method in brief:
(§1)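 Paper disc diffusion on double-layer potato dextrose agar: 15 mL sterile base topped with 15 mL medium seeded at 40 °C with spores from ten-day cultures; streptomycin added to prevent bacterial growth. Compounds dissolved in DMF at 500 or 1000 µg/mL and applied to 6 mm filter paper discs on chilled seeded plates. Plates incubated at 28 ± 2 °C. Inhibition zone measured from disc centre at 24 h, percent inhibition calculated as (C − T)/C × 100. Fluconazole at same concentrations served as standard.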

In test [2] the test system is Rhizopus. Description: Antifungal activity against Rhizopus species at 500 ug after 24 hrs by paper disc technique. Particulars: for zone of inhibition at 500 µg/disc: Rhizopus, 24 h, read-out: DIZ. The method in brief: as §1
The subject of test [3] is Rhizopus. The test can be described thus: Antifungal activity against Rhizopus species at 1000 ug after 24 hrs by paper disc technique. Particulars: for zone of inhibition at 1000 µg/disc: Rhizopus, 24 h, read-out: DIZ. The procedure, abridged: as §1
Test [4] concerns Aspergillus flavus. Description: Antifungal activity against Aspergillus flavus at 1000 ug after 24 hrs by paper disc technique. Particulars: for zone of inhibition at 1000 µg/disc: Aspergillus flavus, 24 h, read-out: DIZ. The method in brief: as §1
In test [5] the test system is Aspergillus niger. The test can be described thus: Antifungal activity against Aspergillus niger at 500 ug after 24 hrs by paper disc technique. The settings on record: for zone of inhibition at 500 µg/disc: Aspergillus niger, 24 h, read-out: DIZ. The method in brief:
as §1

Test [6] deals with Penicillium sp. Description: Antifungal activity against Penicillium species at 1000 ug after 24 hrs by paper disc technique. Particulars: for zone of inhibition at 1000 µg/disc: Penicillium sp., 24 h, read-out: DIZ. The procedure, abridged:
as §1

In test [7] the test system is Aspergillus niger. The test can be described thus: Antifungal activity against Aspergillus niger at 1000 ug after 24 hrs by paper disc technique. The settings on record: for zone of inhibition at 1000 µg/disc: Aspergillus niger, 24 h, read-out: DIZ. The procedure, abridged: as §1
Test [8] has as its system Aspergillus flavus. The test can be described thus: Antifungal activity against Aspergillus flavus at 500 ug after 24 hrs by paper disc technique. Particulars: for zone of inhibition at 500 µg/disc: Aspergillus flavus, 24 h, read-out: DIZ. The method in brief:
as §1

For `O=[N+]([O-])c1ccc(-c2nn(-c3ccccc3)c3c2C=Nc2nnc(-c4ccccc4)n2N3)cc1`, the Activity in the test on Penicillium sp. [1] was 12.98%; in the test with Rhizopus [2] it was 65%; in the test on Rhizopus [3], 66.66%; with Aspergillus niger [5], 51.66%; in the test with Aspergillus flavus [8], 40%. For the same compound, the zone of inhibition at 500 µg/disc in the test with Penicillium sp. [1] turned out to be 7 mm; in the test with Rhizopus [2], 39 mm; in the test on Aspergillus niger [5], 31 mm; with Aspergillus flavus [8], 24 mm. Moreover, the zone of inhibition at 1000 µg/disc worked out at 36 mm with Rhizopus [3], 22 mm in the test on Aspergillus flavus [4], 9 mm with Penicillium sp. [6] and 20 mm in the test with Aspergillus niger [7]. Further, the percent growth inhibition in the test on Aspergillus flavus [4] worked out at 36.66%. Moreover, the figures for the percent inhibition in the test with Penicillium sp. [6] and with Aspergillus niger [7] were 15% and 33.33%, respectively.

With `Cc1n[nH]c2c1C=Nc1nnc(-c3ccc(Cl)cc3)n1N2`, the Activity stood at 13.33% in the test on Penicillium sp. [1]; 51.66% in the test with Rhizopus [2]; 60.66% in the test on Rhizopus [3]; 38.33% in the test with Aspergillus niger [5]; 36.66% with Aspergillus flavus [8]. For the same compound, the zone of inhibition at 500 µg/disc came to 8 mm with Penicillium sp. [1], 31 mm in the test on Rhizopus [2], 23 mm in the test with Aspergillus niger [5] and 22 mm in the test with Aspergillus flavus [8]. Moreover, the zone of inhibition at 1000 µg/disc with Rhizopus [3] was 40 mm; with Aspergillus flavus [4], 24 mm; with Penicillium sp. [6], 9 mm; in the test with Aspergillus niger [7], 32 mm. In the test on Aspergillus flavus [4], this compound showed a percent growth inhibition of 40%. Further, the results for the percent inhibition in the test with Penicillium sp. [6] and in the test on Aspergillus niger [7] were 15% and 53.33%, respectively.

Regarding `Brc1ccc(-c2nn(-c3ccccc3)c3c2C=Nc2nnc(-c4ccccc4)n2N3)cc1`, the Activity with Penicillium sp. [1] is reported as 8.33%; in the test on Rhizopus [2], 42.66%; with Rhizopus [3], 38%; with Aspergillus niger [5], 3.33%; in the test with Aspergillus flavus [8], 31.33%. For the same compound, the zone of inhibition at 500 µg/disc in the test with Penicillium sp. [1] is 5 mm; in the test on Rhizopus [2], 26 mm; in the test with Aspergillus niger [5] it was 2 mm; in the test on Aspergillus flavus [8] it was 18 mm. For the same compound, the zone of inhibition at 1000 µg/disc with Rhizopus [3] was found to be 22 mm; in the test with Aspergillus flavus [4] it was 6 mm; with Penicillium sp. [6], 8 mm; with Aspergillus niger [7], 12 mm. In the test on Aspergillus flavus [4], this compound gave a percent growth inhibition of 11.33%. In addition, the percent inhibition in the test on Penicillium sp. [6] is on record as 13.33%; with Aspergillus niger [7], 21.33%.

As for `Cc1n[nH]c2c1C=Nc1nnc(-c3ccccc3)n1N2`, the Activity in the test on Penicillium sp. [1] was 10%; in the test with Rhizopus [2] it was 53.33%; in the test with Rhizopus [3], 60.66%; in the test on Aspergillus niger [5], 36.66%; in the test with Aspergillus flavus [8], 33.33%. The zone of inhibition at 500 µg/disc in the test with Penicillium sp. [1] worked out at 6 mm; in the test on Rhizopus [2], 32 mm; with Aspergillus niger [5], 22 mm; in the test on Aspergillus flavus [8], 20 mm. The zone of inhibition at 1000 µg/disc in the test with Rhizopus [3] turned out to be 40 mm; with Aspergillus flavus [4], 24 mm; in the test with Penicillium sp. [6], 8 mm; in the test on Aspergillus niger [7], 32 mm. This compound also showed a percent growth inhibition in the test with Aspergillus flavus [4] of 40%. The values for the percent inhibition in the test with Penicillium sp. [6] and in the test with Aspergillus niger [7] were 13.33% and 53.33%, respectively.

As to `C1=Nc2nnc(-c3ccccc3)n2Nc2c1c(-c1ccccc1)nn2-c1ccccc1`, the Activity in the test on Penicillium sp. [1] is 8.33%; in the test with Rhizopus [2], 66.66%; in the test with Rhizopus [3], 65%; in the test on Aspergillus niger [5], 33.33%; in the test on Aspergillus flavus [8], 35.36%. The zone of inhibition at 500 µg/disc in the test with Penicillium sp. [1] amounted to 5 mm; with Rhizopus [2], 36 mm; in the test on Aspergillus niger [5], 20 mm; with Aspergillus flavus [8] it was 21 mm. In addition, the zone of inhibition at 1000 µg/disc is 39 mm in the test on Rhizopus [3], 21 mm in the test with Aspergillus flavus [4], 2 mm with Penicillium sp. [6] and 31 mm in the test with Aspergillus niger [7]. The compound also gave a percent growth inhibition with Aspergillus flavus [4] of 35.36%. For the same compound, the percent inhibition was determined as 3.33% in the test on Penicillium sp. [6] and 51.66% in the test with Aspergillus niger [7].

On to `OC(Cn1cncn1)(Cn1cncn1)c1ccc(F)cc1F` [FLUCONAZOLE], for which the Activity came out at 86.66% in the test on Penicillium sp. [1]; 63.33% in the test with Rhizopus [2]; 70% with Rhizopus [3]; 70% with Aspergillus niger [5]; 58.33% with Aspergillus flavus [8]. Also, the zone of inhibition at 500 µg/disc in the test on Penicillium sp. [1] was 52 mm; in the test on Rhizopus [2], 38 mm; with Aspergillus niger [5], 42 mm; in the test on Aspergillus flavus [8] it was 35 mm. Besides, the zone of inhibition at 1000 µg/disc in the test with Rhizopus [3] was found to be 42 mm; in the test with Aspergillus flavus [4] it was 42 mm; in the test with Penicillium sp. [6], 54 mm; in the test with Aspergillus niger [7], 48 mm. The compound also had a percent growth inhibition in the test on Aspergillus flavus [4] of 70%. For the same compound, the percent inhibition with Penicillium sp. [6] is listed as 90%; with Aspergillus niger [7], 80%.

With `Clc1ccc(-c2nnc3n2Nc2c(c(-c4ccc(Br)cc4)nn2-c2ccccc2)C=N3)cc1`, the Activity in the test with Penicillium sp. [1] is recorded as 15%; with Rhizopus [2], 60.66%; in the test with Rhizopus [3], 53.33%; with Aspergillus niger [5] it was 53.33%; in the test on Aspergillus flavus [8], 36.66%. Also, the zone of inhibition at 500 µg/disc was determined as 9 mm with Penicillium sp. [1], 40 mm in the test with Rhizopus [2], 32 mm in the test on Aspergillus niger [5] and 22 mm in the test with Aspergillus flavus [8]. The zone of inhibition at 1000 µg/disc worked out at 32 mm in the test on Rhizopus [3], 24 mm in the test on Aspergillus flavus [4], 8 mm in the test with Penicillium sp. [6] and 21 mm with Aspergillus niger [7]. The same compound registered a percent growth inhibition in the test on Aspergillus flavus [4] of 40%. Further, the results for the percent inhibition in the test on Penicillium sp. [6] and in the test on Aspergillus niger [7] were 13.33% and 35.36%, respectively.

Consider `Brc1ccc(-c2nn(-c3ccccc3)c3c2C=Nc2nnc(Cc4ccccc4)n2N3)cc1`, for which the Activity in the test with Penicillium sp. [1] worked out at 8.33%; in the test on Rhizopus [2] it was 46.66%; in the test with Rhizopus [3] it was 40%; in the test on Aspergillus niger [5], 3.33%; in the test with Aspergillus flavus [8], 33.33%. Also, the zone of inhibition at 500 µg/disc with Penicillium sp. [1] came out at 5 mm; in the test with Rhizopus [2] it was 28 mm; in the test with Aspergillus niger [5], 2 mm; with Aspergillus flavus [8], 20 mm. For the same compound, the zone of inhibition at 1000 µg/disc came to 24 mm in the test on Rhizopus [3], 8 mm in the test on Aspergillus flavus [4] and 14 mm with Aspergillus niger [7]. For the same compound, the percent growth inhibition in the test with Aspergillus flavus [4] is on record as 13.33%. The compound further registered a percent inhibition with Aspergillus niger [7] of 23.33%.

For `O=[N+]([O-])c1ccc(-c2nn(-c3ccccc3)c3c2C=Nc2nnc(-c4ccc([N+](=O)[O-])cc4)n2N3)cc1`, the Activity in the test on Rhizopus [2] is 30%; in the test with Rhizopus [3], 38.33%; in the test on Aspergillus niger [5] it was 13.33%; with Aspergillus flavus [8] it was 5%. Also, the zone of inhibition at 500 µg/disc in the test on Rhizopus [2] turned out to be 18 mm; with Aspergillus niger [5], 8 mm; in the test with Aspergillus flavus [8] it was 3 mm. For the same compound, the zone of inhibition at 1000 µg/disc in the test with Rhizopus [3] came out at 23 mm; in the test on Aspergillus flavus [4], 9 mm; in the test with Aspergillus niger [7], 15 mm. The same compound gave a percent growth inhibition in the test on Aspergillus flavus [4] of 15%. This compound showed a percent inhibition in the test with Aspergillus niger [7] of 25%.

Regarding `O=[N+]([O-])c1ccc(-c2nn(-c3ccccc3)c3c2C=Nc2nnc(Cc4ccccc4)n2N3)cc1`, the Activity in the test on Rhizopus [2] is listed as 46.66%; in the test on Rhizopus [3], 40%; with Aspergillus niger [5] it was 3.33%; in the test with Aspergillus flavus [8] it was 33.33%. Also, the results for the zone of inhibition at 500 µg/disc in the test with Rhizopus [2], with Aspergillus niger [5] and in the test with Aspergillus flavus [8] were 28 mm, 2 mm and 20 mm, respectively. For the same compound, the results for the zone of inhibition at 1000 µg/disc in the test with Rhizopus [3], with Aspergillus flavus [4] and in the test on Aspergillus niger [7] were 24 mm, 8 mm and 14 mm, respectively. In addition, the percent growth inhibition in the test on Aspergillus flavus [4] amounted to 13.33%. Also, the percent inhibition in the test with Aspergillus niger [7] worked out at 23.33%.

On to `O=[N+]([O-])c1ccc(-c2nnc3n2Nc2c(c(-c4ccc(Br)cc4)nn2-c2ccccc2)C=N3)cc1`, for which the Activity in the test with Penicillium sp. [1] is listed as 3.33%; with Rhizopus [2], 40%; in the test with Rhizopus [3], 35.36%; in the test on Aspergillus niger [5] it was 23.33%; with Aspergillus flavus [8], 31.33%. Besides, the zone of inhibition at 500 µg/disc is 2 mm in the test with Penicillium sp. [1], 24 mm with Rhizopus [2], 14 mm with Aspergillus niger [5] and 18 mm with Aspergillus flavus [8]. For the same compound, the zone of inhibition at 1000 µg/disc in the test with Rhizopus [3] worked out at 21 mm; in the test with Aspergillus flavus [4], 8 mm; with Penicillium sp. [6], 5 mm; in the test on Aspergillus niger [7] it was 2 mm. Moreover, the percent growth inhibition in the test with Aspergillus flavus [4] was found to be 13.33%. Further, the percent inhibition in the test on Penicillium sp. [6] amounted to 8.33%; in the test with Aspergillus niger [7], 3.33%.
